In ChEMBL document CHEMBL4673298, “Exploration of Structure-Activity Relationship of Aromatic Aldehydes Bearing Pyridinylmethoxy-Methyl Esters as Novel Antisickling Agents” (J Med Chem, 2020):
Active and inactive are the calls of the source. The rule behind the calls is not given here.

Tests used:
[1] = Induction of in-vivo hemoglobin-O2 affinity shifts in C57BL/6 mouse at 150 mg/kg, ip dosed as single administration measured after 6 hrs by oxygen equilibrium curve study; type: functional
Summary of the method: (§1)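 C57BL/6 mice (3 male, 3 female) receive a single intraperitoneal dose of 150 mg/kg. Blood is drawn by submandibular bleeding before dosing and at 1, 3 and 6 h, then hemolyzed. Hb modification and Hb-O2 affinity shift are measured; n = 6.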

[2] = Inhibition of sickling in sickle cell RBCs from blood isolated from patient with homozygous SS at 2 mM under hypoxic conditions incubated for 2 hrs; type: functional; conditions: Homo sapiens, Erythrocyte
Summary of the method: (§2)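 SS blood, hematocrit 20%, preincubated under air with compound (0.5, 1, 2 mM) for 1 h at 37 °C, then 2 h hypoxia (2.5% O2/97.5% N2) at 37 °C. Aliquots are fixed in 2% glutaraldehyde without air exposure. Cell morphology is scored from bright-field images at 40×. Three biological replicates, mean ± SD.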

[3] = Induction of in-vivo modification of intracellular hemoglobin in C57BL/6 mouse at 150 mg/kg, ip dosed as single administration measured after 6 hrs by cation-exchange HPLC analysis
[4] = Inhibition of sickling in sickle cell RBCs from blood isolated from patient with homozygous SS at 0.5 mM under hypoxic conditions incubated for 2 hrs; type: functional; conditions: Homo sapiens, Erythrocyte; summary of the method: as §2
Red blood cell [5] = experiment: Binding affinity to Hemoglobin in sickle cell RBCs from blood isolated from patient with homozygous SS assessed as increase in Hb affinity for oxygen under hypoxic conditions incubated for 2 hrs by oxygen equilibrium curve study; type: tissue-based; conditions: Homo sapiens
Summary of the method: (§3)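 SS blood, hematocrit 20%, incubated under air with compound (0.5, 1, 2 mM) at 37 °C for 1 h, then hypoxic (2.5% O2/97.5% N2) at 37 °C for 2 h. Cells are washed in PBS and hemolyzed hypotonically. Lysate in 0.1 M potassium phosphate pH 7.0 is run by Hemox analysis for P50. ΔP50 is given as percent of DMSO control. Three biological replicates, mean ± SD.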

Mus musculus [6] = experiment: Induction of in-vivo modification of intracellular hemoglobin in C57BL/6 mouse at 150 mg/kg, ip dosed as single administration measured after 1 to 6 hrs by cation-exchange HPLC analysis; type: functional, organism-based; conditions: time 1-6 hrs, TDE = time-dependent effect; summary of the method: as §1
Red blood cell [7] = experiment: Binding affinity to Hemoglobin in sickle cell RBCs from blood isolated from patient with homozygous SS assessed as increase in hemoglobin modification under hypoxic conditions incubated for 2 hrs […]; type: tissue-based; conditions: Homo sapiens
Summary of the method: (§4)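 SS blood, hematocrit 20%, incubated under air with compound (0.5, 1, 2 mM) at 37 °C for 1 h, then hypoxic (2.5% O2/97.5% N2) at 37 °C for 2 h. Cells are washed and hemolyzed. Lysate is run on weak cation-exchange HPLC to quantify Hb adduct (modified Hb). Three biological replicates, mean ± SD.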

[8] = Inhibition of sickling in sickle cell RBCs from blood isolated from patient with homozygous SS at 1 mM under hypoxic conditions incubated for 2 hrs; type: functional; conditions: Homo sapiens, Erythrocyte; summary of the method: as §2
Erythrocyte = experiment: Inhibition of sickling in sickle cell RBCs from blood isolated from patient with homozygous SS under hypoxic conditions incubated for 2 hrs; type: functional, tissue-based; conditions: Homo sapiens; summary of the method: as §2
Red blood cell [9] = experiment: Binding affinity to Hemoglobin in sickle cell RBCs from blood isolated from patient with homozygous SS assessed as increase in hemoglobin modification at 1 mM under hypoxic conditions incubated for 2 hrs […]; type: tissue-based; conditions: Homo sapiens; summary of the method: as §4
Red blood cell [10] = experiment: Binding affinity to Hemoglobin in sickle cell RBCs from blood isolated from patient with homozygous SS assessed as increase in hemoglobin modification at 2 mM under hypoxic conditions incubated for 2 hrs […]; type: tissue-based; conditions: Homo sapiens; summary of the method: as §4
Mus musculus [11] = experiment: Induction of in-vivo hemoglobin-O2 affinity shifts in C57BL/6 mouse at 150 mg/kg, ip dosed as single administration measured after 3 to 6 hrs by oxygen equilibrium curve study; type: functional, organism-based; conditions: time 3-6 hrs, TDE = time-dependent effect; summary of the method: as §1
Homo sapiens [12] = species: Homo sapiens; experiment: Binding affinity to Hemoglobin in normal human whole blood assessed as increase in Hb affinity for oxygen at 2 mM by oxygen equilibrium curve study; type: tissue-based
Summary of the method: (§5)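 Normal human whole blood, hematocrit 30%, incubated with or without compound in DMSO (0.5, 1.0 or 2.0 mM; 2 mM for the time course) at 37 °C. The blood is tonometered about 7 min at 37 °C against gas with 0.804, 2.935 and 5.528% O2 (6, 20, 40 mmHg). sO2 and pO2 are read on a blood gas analyzer. ΔP50% is taken relative to no compound. Time course sampled at 1, 2, 4, 8, 12, 24 h.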

Homo sapiens [13] = species: Homo sapiens; experiment: Binding affinity to Hemoglobin in normal human whole blood assessed as increase in Hb affinity for oxygen incubated for 1.5 hrs by oxygen equilibrium curve study; type: tissue-based; summary of the method: as §5
Red blood cell [14] = experiment: Binding affinity to Hemoglobin in sickle cell RBCs from blood isolated from patient with homozygous SS assessed as increase in Hb affinity shift for oxygen at 0.5 mM under hypoxic conditions incubated for 2 hrs by oxygen equilibrium curve study; type: tissue-based; conditions: Homo sapiens; summary of the method: as §3
[15] = Stability in human whole blood assessed as parent compound level at 1 mM incubated for 24 hrs by reversed-phase HPLC analysis; type: ADME, tissue-based; conditions: read-out: Stabilty
Summary of the method: (§6)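 Normal whole blood, hematocrit 30%, incubated with or without compound at 0.5 or 1 mM at 37 °C. Aliquots taken at 0, 4, 8, 24 h are deproteinized with 0.1 M formic acid in acetonitrile at 60–65 °C for 30 min, centrifuged and filtered. Reversed-phase C18 HPLC uses a 0.1% formic acid water/acetonitrile gradient, detection at 261 nm. Parent and carboxylic acid analogue are quantified; the acid serves as reference.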

Red blood cell [16] = experiment: Binding affinity to Hemoglobin in sickle cell RBCs from blood isolated from patient with homozygous SS assessed as increase in Hb affinity shift for oxygen at 1 mM under hypoxic conditions incubated for 2 hrs by oxygen equilibrium curve study; type: tissue-based; conditions: Homo sapiens; summary of the method: as §3
Red blood cell [17] = experiment: Binding affinity to Hemoglobin in sickle cell RBCs from blood isolated from patient with homozygous SS assessed as increase in hemoglobin modification at 0.5 mM under hypoxic conditions incubated for 2 hrs […]; type: tissue-based; conditions: Homo sapiens; summary of the method: as §4
[18] = Drug metabolism in human whole blood assessed as carboxylic acid analogue formation at 0.5 to 1 mM incubated up to 24 hrs by reversed-phase HPLC analysis; type: ADME, tissue-based; conditions: 1000 µM, dose 0.5-1 mM; summary of the method: as §6
Red blood cell [19] = experiment: Binding affinity to Hemoglobin in sickle cell RBCs from blood isolated from patient with homozygous SS assessed as increase in Hb affinity shift for oxygen at 2 mM under hypoxic conditions incubated for 2 hrs by oxygen equilibrium curve study; type: tissue-based; conditions: Homo sapiens; summary of the method: as §3
[20] = Stability in human whole blood assessed as parent compound level at 0.5 mM incubated for 24 hrs by reversed-phase HPLC analysis; type: ADME, tissue-based; conditions: read-out: Stabilty; summary of the method: as §6

| SMILES | inhibition at 2000 µM [2] | inhibition at 500 µM [4] | Activity (Red blood cell [5]) | Activity (Red blood cell [7]) | inhibition at 1000 µM [8] | inhibition (Erythrocyte) | Activity (Red blood cell [9]) | Activity (Red blood cell [10]) | Activity (Homo sapiens [12]; TDE = time-dependent effect) | Activity (Homo sapiens [13]) | Activity (Red blood cell [14]) | Activity (Red blood cell [16]) | Activity (Red blood cell [17]) | Activity (Red blood cell [19]) | also measured |
| --- | --- | --- | --- | --- | --- | --- | --- | --- | --- | --- | --- | --- | --- | --- | --- |
| COc1ccc(OCc2cccc(CO)n2)c(C=O)c1 | > 90% | 26% | Dose-dependent effect | Dose-dependent effect | 47% | Dose-dependent effect | 60% | 80% |  |  |  |  |  |  | Activity [1]: 1%; Activity [3]: 1.5%; Activity (Mus musculus [6]): Tde; Activity (Mus musculus [11]): Tde |
| COC(=O)c1ccnc(COc2cccc(O)c2C=O)c1 | > 90% |  | Dose-dependent effect | Dose-dependent effect |  | Dose-dependent effect | > 80% | < 100% | Tde | Dose-dependent effect |  |  |  |  |  |
| COC(=O)c1cncc(COc2cccc(O)c2C=O)c1 | > 90% |  | Dose-dependent effect | Dose-dependent effect |  | Dose-dependent effect | 60% | < 100% |  |  |  |  |  |  |  |
| COC(=O)c1cccc(COc2cccc(O)c2C=O)n1 | 93.2% | 7.6% | Dose-dependent effect | Dose-dependent effect | 54.2% | Dose-dependent effect | 81.1% | 100% |  | inactive | 5.4% | 29.2% | 29.2% | 48.6% | Activity [1]: 5.5%; remaining at 24 h, 1000 µM [15]: 83%; Activity [3]: 9.6%; Activity (Mus musculus [6]): Tde; Drug metabolism [18]: Metabolite_Detected; Activity (Homo sapiens [12]): inactive; Activity (Mus musculus [11]): Tde; remaining at 24 h, 500 µM [20]: 89% |
| COC(=O)c1cccnc1COc1ccc(OC)cc1C=O | 99% | 41.8% | Dose-dependent effect | Dose-dependent effect | 71.7% | Dose-dependent effect | 49.9% | 67.5% | Tde | Dose-dependent effect | 5.9% | 12.8% | 32.1% | 21.3% |  |
| COC(=O)c1cccc(COc2ccc(OC)cc2C=O)n1 | 88% | 17.5% | Dose-dependent effect | Dose-dependent effect | 48.2% | Dose-dependent effect | 41.7% | 63.8% |  | inactive | 4.8% | 20.1% | 20.9% | 37.1% | Activity (Homo sapiens [12]): inactive |
| COC(=O)c1ccc(COc2cccc(O)c2C=O)cn1 | 98.9% | 39.5% | Dose-dependent effect | Dose-dependent effect | 90.7% | Dose-dependent effect | 92.5% | 100% | Tde | Dose-dependent effect | 16.3% | 44.2% | 47.8% | 60.1% |  |
